One assay concerns the target Sulfonylurea receptor 2, Kir6.2 (Homo sapiens, UniProt O60706+Q14654). Briefly: Ability to open human urinary bladder Kir6.2 channel containing SUR2B in Ltk cells by FLIPR assay. Type of assay: functional, cell-based. An outline of the steps: (§1)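 Ltk- cells stably transfected with the Kir6.2/SUR2B exon 17- splice variant. Membrane potential was followed with DiBAC dye in a 96-well cell-based kinetic fluorescence (FLIPR) assay. The highest concentration tested was 10 µM. Each compound's maximal fluorescence response was expressed as % of the response to the reference opener.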
Sulfonylurea receptor 2, Kir6.2, sequence (Q14654 whole entry, canonical isoform): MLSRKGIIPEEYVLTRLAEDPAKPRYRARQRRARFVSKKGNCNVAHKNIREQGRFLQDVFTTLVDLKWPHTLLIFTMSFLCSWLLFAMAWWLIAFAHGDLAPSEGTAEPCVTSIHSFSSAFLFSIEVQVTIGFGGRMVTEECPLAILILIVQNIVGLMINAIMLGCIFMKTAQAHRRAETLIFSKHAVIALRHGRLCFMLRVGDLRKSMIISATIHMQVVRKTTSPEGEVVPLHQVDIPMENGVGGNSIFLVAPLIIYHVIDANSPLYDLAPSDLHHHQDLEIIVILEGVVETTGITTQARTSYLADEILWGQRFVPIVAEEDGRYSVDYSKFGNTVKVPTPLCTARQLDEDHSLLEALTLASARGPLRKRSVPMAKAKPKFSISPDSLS
Sulfonylurea receptor 2, Kir6.2, sequence (O60706 whole entry, canonical isoform): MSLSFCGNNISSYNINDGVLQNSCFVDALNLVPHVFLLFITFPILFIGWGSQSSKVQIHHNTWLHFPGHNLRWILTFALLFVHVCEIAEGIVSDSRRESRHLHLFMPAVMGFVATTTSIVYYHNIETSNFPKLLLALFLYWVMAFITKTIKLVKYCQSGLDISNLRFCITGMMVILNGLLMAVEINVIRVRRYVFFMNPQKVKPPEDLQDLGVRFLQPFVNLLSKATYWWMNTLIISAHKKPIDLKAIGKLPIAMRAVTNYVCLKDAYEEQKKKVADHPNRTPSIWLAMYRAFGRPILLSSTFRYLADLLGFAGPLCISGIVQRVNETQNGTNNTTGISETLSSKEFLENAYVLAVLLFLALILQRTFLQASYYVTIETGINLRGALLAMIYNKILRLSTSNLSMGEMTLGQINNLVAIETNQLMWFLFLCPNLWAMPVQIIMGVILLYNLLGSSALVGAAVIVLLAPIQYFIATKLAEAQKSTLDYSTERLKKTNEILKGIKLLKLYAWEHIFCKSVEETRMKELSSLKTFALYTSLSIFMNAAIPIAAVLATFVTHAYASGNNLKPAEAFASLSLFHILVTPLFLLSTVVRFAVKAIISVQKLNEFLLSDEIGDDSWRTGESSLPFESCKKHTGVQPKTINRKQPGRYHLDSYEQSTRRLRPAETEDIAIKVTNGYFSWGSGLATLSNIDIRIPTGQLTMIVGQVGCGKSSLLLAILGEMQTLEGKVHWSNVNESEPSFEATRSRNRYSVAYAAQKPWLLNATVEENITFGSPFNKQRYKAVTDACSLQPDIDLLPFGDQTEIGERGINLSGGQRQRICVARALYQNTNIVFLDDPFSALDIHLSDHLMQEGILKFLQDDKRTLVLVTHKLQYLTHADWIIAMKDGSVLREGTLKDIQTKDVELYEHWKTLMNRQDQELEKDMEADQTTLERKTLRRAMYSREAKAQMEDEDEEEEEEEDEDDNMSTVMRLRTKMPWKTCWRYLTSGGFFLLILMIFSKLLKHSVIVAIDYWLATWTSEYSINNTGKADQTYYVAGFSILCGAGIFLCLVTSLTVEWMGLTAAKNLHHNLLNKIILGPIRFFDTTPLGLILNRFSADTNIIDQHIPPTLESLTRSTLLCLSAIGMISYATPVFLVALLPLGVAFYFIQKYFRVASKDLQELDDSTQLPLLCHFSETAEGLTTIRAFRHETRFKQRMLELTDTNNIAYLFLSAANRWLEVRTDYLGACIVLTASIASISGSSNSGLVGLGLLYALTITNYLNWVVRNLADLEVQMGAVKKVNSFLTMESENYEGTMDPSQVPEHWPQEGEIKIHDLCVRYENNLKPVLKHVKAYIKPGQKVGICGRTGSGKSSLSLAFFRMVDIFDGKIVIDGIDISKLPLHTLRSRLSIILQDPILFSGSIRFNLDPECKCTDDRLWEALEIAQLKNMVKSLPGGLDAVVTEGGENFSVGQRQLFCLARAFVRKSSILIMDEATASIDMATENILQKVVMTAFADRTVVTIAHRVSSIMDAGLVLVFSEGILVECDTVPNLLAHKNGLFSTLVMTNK
In turn, `CCC[C@H]1OC(O)=C2C1=NC1=C(C(=O)COC1)[C@H]2c1ccc(Br)c(Br)c1` (stereo in doubt; 45b) showed an EC50 of 126 nM.

Take `CCC[C@H]1OC(O)=C2C1=NC1=C(C(=O)COC1)[C@H]2c1ccc(C)c(Br)c1` (stereo in doubt; 46a): the EC50 is 3470 nM.

As for `CCC[C@H]1OC(O)=C2C1=NC1=C(C(=O)COC1)[C@H]2c1ccc(C)c(Br)c1` (stereo in doubt; 46b), the EC50 was 219 nM.

On to `CC[C@@H]1OCC(O)=C2C1=NC1=C(C(=O)COC1)[C@H]2c1ccc(F)c(Br)c1` (stereo in doubt; 70a), for which the response was half-maximal at 166 nM (EC50).

For `CC[C@@H]1OCC(O)=C2C1=NC1=C(C(=O)COC1)[C@H]2c1ccc(F)c(Br)c1` (stereo in doubt; 70b), the EC50 is 20 nM.

As for `CC[C@H]1OCC(O)=C2C1=NC1=C(C(=O)COC1)[C@H]2c1ccc(F)c(Br)c1` (stereo in doubt; 71b), the concentration for a half-maximal effect (EC50) was more than 10000 nM.

For the compound `CC[C@H]1OCC(O)=C2C1=NC1=C(C(=O)COC1)[C@H]2c1ccc(F)c(Cl)c1` (stereo in doubt; 72a), the midpoint of the response, the EC50, lay at 3630 nM.

In the case of `CC[C@H]1OCC(O)=C2C1=NC1=C(C(=O)COC1)[C@H]2c1ccc(F)c(Cl)c1` (stereo in doubt; 72b), the concentration giving a half-maximal response (EC50) is more than 10000 nM.

`CC[C@H]1OCC(O)=C2C1=NC1=C(C(=O)COC1)[C@H]2c1ccc(F)c(I)c1` (stereo in doubt; 73a) showed a concentration for a half-maximal effect (EC50) of 1290 nM.

Consider `CC[C@H]1OCC(O)=C2C1=NC1=C(C(=O)COC1)[C@H]2c1ccc(F)c(I)c1` (stereo in doubt; 73b), for which the EC50 was 2950 nM.

Consider `CC[C@H]1OCC(O)=C2C1=NC1=C(C(=O)COC1)[C@H]2c1ccc(Cl)c(Cl)c1` (stereo in doubt; 74a), for which the EC50 was 468 nM.

With `CC[C@H]1OCC(O)=C2C1=NC1=C(C(=O)COC1)[C@H]2c1ccc(Cl)c(Br)c1` (stereo in doubt; 75a), a half-maximal effect (EC50) was put at 759 nM.

The compound `CC[C@H]1OCC(O)=C2C1=NC1=C(C(=O)COC1)[C@H]2c1ccc(Cl)c(Br)c1` (stereo in doubt; 75b) gave an EC50 of 5500 nM.

For `CC[C@H]1OCC(O)=C2C1=NC1=C(C(=O)COC1)[C@H]2c1ccc(Br)c(Cl)c1` (stereo in doubt; 76a), the EC50 is 1620 nM.

`CC[C@H]1OCC(O)=C2C1=NC1=C(C(=O)COC1)[C@H]2c1ccc(Br)c(Br)c1` (stereo in doubt; 77a) gave an EC50 of 309 nM.

Compound `CC[C@H]1OCC(O)=C2C1=NC1=C(C(=O)COC1)[C@H]2c1ccc(Br)c(Br)c1` (stereo in doubt; 77b) had a concentration for a half-maximal effect (EC50) of 427 nM.

Compound `CC[C@H]1OCC(O)=C2C1=NC1=C(C(=O)COC1)[C@H]2c1ccc(C)c(Br)c1` (stereo in doubt; 78a) gave an EC50 of 724 nM.

Compound `CC[C@H]1OCC(O)=C2C1=NC1=C(C(=O)COC1)[C@H]2c1ccc(C)c(Br)c1` (stereo in doubt; 78b) showed an EC50 of 5620 nM.

In another assay the target is Sulfonylurea receptor 2, Kir6.2 (Homo sapiens) (UniProt Q14654+O60706). The experiment in a line: Ability to open human urinary bladder Kir6.2 containing SUR2B in Ltk cells by FLIPR assay relative to P1075. It is filed as functional, cell-based. An outline of the steps:
as §1
`CCCC[C@H]1OC(O)=C2C1=NC1=C(C(=O)COC1)[C@H]2c1ccc(F)c(Br)c1` (racemic) registered an Efficacy of 61%.

With `CCC[C@@H]1OC(O)=C2C1=NC1=C(C(=O)COC1)[C@H]2c1ccc(F)c(Br)c1` (racemic), the Efficacy was 90%.

For `CCC[C@H]1OC(O)=C2C1=NC1=C(C(=O)COC1)[C@H]2c1ccc(Br)c(Br)c1` (racemic), the Efficacy was found to be 119%.

With `CCC[C@H]1OC(O)=C2C1=NC1=C(C(=O)COC1)[C@H]2c1ccc(Br)c(Cl)c1` (racemic), the Efficacy worked out at 97%.

`CCC[C@H]1OC(O)=C2C1=NC1=C(C(=O)COC1)[C@H]2c1ccc(C)c(Br)c1` (racemic) came in with an Efficacy of 104%.

For the compound `CCC[C@H]1OC(O)=C2C1=NC1=C(C(=O)COC1)[C@H]2c1ccc(Cl)c(Br)c1` (racemic), the Efficacy was 120%.

Compound `CCC[C@H]1OC(O)=C2C1=NC1=C(C(=O)COC1)[C@H]2c1ccc(Cl)c(Cl)c1` (racemic) had an Efficacy of 95%.

`CCC[C@H]1OC(O)=C2C1=NC1=C(C(=O)COC1)[C@H]2c1ccc(F)c(Cl)c1` (racemic) yielded an Efficacy of 42%.

Consider `CCC[C@H]1OC(O)=C2C1=NC1=C(C(=O)COC1)[C@H]2c1ccc(F)c(I)c1` (racemic), for which the Efficacy was determined as 105%.

For `CC[C@@H]1OC(O)=C2C1=NC1=C(C(=O)COC1)[C@H]2c1ccc(F)c(Br)c1` (racemic), the Efficacy stood at 74%.

For `CC[C@@H]1OCC(O)=C2C1=NC1=C(C(=O)COC1)[C@H]2c1ccc(F)c(Br)c1` (racemic), the Efficacy was found to be 60%.

Compound `CC[C@H]1OC(O)=C2C1=NC1=C(C(=O)C(C)(C)OC1)[C@H]2c1ccc(F)c(Br)c1` (racemic) returned an Efficacy of 70%.

On to `CC[C@H]1OC(O)=C2C1=NC1=C(C(=O)COC1(C)C)[C@H]2c1ccc(F)c(Br)c1` (racemic), for which the Efficacy came out at 48%.

For the compound `CC[C@H]1OCC(O)=C2C1=NC1=C(C(=O)COC1)[C@H]2c1ccc(Br)c(Br)c1` (racemic), the Efficacy came to 76%.

Compound `CC[C@H]1OCC(O)=C2C1=NC1=C(C(=O)COC1)[C@H]2c1ccc(Br)c(Cl)c1` (racemic) yielded an Efficacy of 46%.

`CC[C@H]1OCC(O)=C2C1=NC1=C(C(=O)COC1)[C@H]2c1ccc(C)c(Br)c1` (racemic) showed an Efficacy of 70%.

`CC[C@H]1OCC(O)=C2C1=NC1=C(C(=O)COC1)[C@H]2c1ccc(Cl)c(Br)c1` (racemic) gave an Efficacy of 70%.

In turn, `CC[C@H]1OCC(O)=C2C1=NC1=C(C(=O)COC1)[C@H]2c1ccc(F)c(I)c1` (racemic) showed an Efficacy of 47%.

Regarding `COC[C@H]1OC(O)=C2C1=NC1=C(C(=O)COC1)[C@H]2c1ccc(F)c(Br)c1` (racemic), the Efficacy turned out to be 103%.

Regarding `C[C@@H]1OC(O)=C2C1=NC1=C(C(=O)COC1)[C@H]2c1ccc(F)c(Br)c1` (racemic), the Efficacy was determined as 100%.

Consider `C[C@@H]1OCC2=C(C1=O)[C@@H](c1ccc(F)c(Br)c1)C1=C(O)OCC1=N2` (racemic), for which the Efficacy worked out at 81%.

The compound `C[C@@H]1OCC2=C(C1=O)[C@H](c1ccc(F)c(Br)c1)C1=C(O)OCC1=N2` (racemic) yielded an Efficacy of 104%.

Take `C[C@H]1OC(O)=C2C1=NC1=C(C(=O)COC1)[C@H]2c1ccc(F)c(Br)c1` (racemic): the Efficacy is 75%.

In the case of `CC1(C)OCC2=C(C1=O)C(c1ccc(F)c(Br)c1)C1=C(O)OCC1=N2` (single isomer, unassigned; (+)), the Efficacy came to 104%.

Regarding `O=C1COCC2=C1C(c1ccc(F)c(Br)c1)C1=C(O)OCC1=N2` (stereo in doubt; 6), the Efficacy amounted to 92%.

As for `C[C@@H]1OCC2=C(C1=O)[C@@H](c1ccc(F)c(Br)c1)C1=C(O)OCC1=N2` (stereo in doubt; 7b), the Efficacy turned out to be 94%.

The compound `CC1(C)OCC2=C(C1=O)C(c1ccc(F)c(Br)c1)C1=C(O)OCC1=N2` (stereo in doubt; 9) showed an Efficacy of 86%.

`CC1(C)OCC2=C(C1=O)C(c1ccc(F)c(Br)c1)C1=C(O)OCC1=N2` (stereo in doubt; 9b) gave an Efficacy of 77%.

For `C[C@@H]1OC(O)=C2C1=NC1=C(C(=O)COC1)[C@H]2c1ccc(F)c(Br)c1` (stereo in doubt; 17b), the Efficacy is 89%.

Compound `C[C@H]1OC(O)=C2C1=NC1=C(C(=O)COC1)[C@H]2c1ccc(F)c(Br)c1` (stereo in doubt; 18a) displayed an Efficacy of 86%.

The compound `C[C@H]1OC(O)=C2C1=NC1=C(C(=O)COC1)[C@H]2c1ccc(F)c(Br)c1` (stereo in doubt; 18b) returned an Efficacy of 85%.

`CC[C@@H]1OC(O)=C2C1=NC1=C(C(=O)COC1)[C@H]2c1ccc(F)c(Br)c1` (stereo in doubt; 20a): the Efficacy was 101%.

In turn, `CC[C@@H]1OC(O)=C2C1=NC1=C(C(=O)COC1)[C@H]2c1ccc(F)c(Br)c1` (stereo in doubt; 20b) came in with an Efficacy of 85%.

In turn, `CCC[C@@H]1OC(O)=C2C1=NC1=C(C(=O)COC1)[C@H]2c1ccc(F)c(Br)c1` (stereo in doubt; 22a) returned an Efficacy of 82%.

`CCC[C@@H]1OC(O)=C2C1=NC1=C(C(=O)COC1)[C@H]2c1ccc(F)c(Br)c1` (stereo in doubt; 22b) displayed an Efficacy of 66%.

In the case of `CCC[C@H]1OC(O)=C2C1=NC1=C(C(=O)COC1)[C@H]2c1ccc(F)c(Br)c1` (stereo in doubt; 23a), the Efficacy came out at 75%.

Compound `COC[C@H]1OC(O)=C2C1=NC1=C(C(=O)COC1)[C@H]2c1ccc(F)c(Br)c1` (stereo in doubt; 25a) came in with an Efficacy of 95%.

With `COC[C@H]1OC(O)=C2C1=NC1=C(C(=O)COC1)[C@H]2c1ccc(F)c(Br)c1` (stereo in doubt; 25b), the Efficacy turned out to be 104%.

Compound `CCCC[C@H]1OC(O)=C2C1=NC1=C(C(=O)COC1)[C@H]2c1ccc(F)c(Br)c1` (stereo in doubt; 29a) displayed an Efficacy of 62%.

For `CC(C)C[C@H]1OC(O)=C2C1=NC1=C(C(=O)COC1)[C@H]2c1ccc(F)c(Br)c1` (stereo in doubt; 31a), the Efficacy was determined as 66%.

Compound `CC[C@H]1OC(O)=C2C1=NC1=C(C(=O)C(C)(C)OC1)[C@H]2c1ccc(F)c(Br)c1` (stereo in doubt; 36a) showed an Efficacy of 89%.

On to `CC[C@H]1OC(O)=C2C1=NC1=C(C(=O)COC1(C)C)[C@H]2c1ccc(F)c(Br)c1` (stereo in doubt; 38a), for which the Efficacy worked out at 77%.

`CCC[C@H]1OC(O)=C2C1=NC1=C(C(=O)COC1)[C@H]2c1ccc(F)c(Cl)c1` (stereo in doubt; 39a) registered an Efficacy of 74%.

Turning to `CCC[C@H]1OC(O)=C2C1=NC1=C(C(=O)COC1)[C@H]2c1ccc(F)c(I)c1` (stereo in doubt; 41a), the Efficacy was 81%.

`CCC[C@H]1OC(O)=C2C1=NC1=C(C(=O)COC1)[C@H]2c1ccc(Cl)c(Cl)c1` (stereo in doubt; 42a) returned an Efficacy of 87%.

`CCC[C@H]1OC(O)=C2C1=NC1=C(C(=O)COC1)[C@H]2c1ccc(Cl)c(Cl)c1` (stereo in doubt; 42b) had an Efficacy of 62%.

The compound `CCC[C@H]1OC(O)=C2C1=NC1=C(C(=O)COC1)[C@H]2c1ccc(Cl)c(Br)c1` (stereo in doubt; 43a) yielded an Efficacy of 90%.
